Compound activity as filed in PubChem BioAssay.
Most compounds without a hit are left out; they make up all but 3.9% or so of the library.
HTR2A ag = agonists of mouse serotonin 5-HT2A receptor (HTR2A); CHO-K1 mHTR2A beta-arrestin complementation, luminescence; percent of 30 µM serotonin response; AID 624169; 0.66% of 360,000 active; activation, % at 7.6 µM;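 active means activation above a run cutoff, the mean activation of all tested compounds plus 3 SD, cut at about 14% in these data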;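 further: 0% = plate median of compound wells and 100% = 30 µM serotonin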
CHRM1 antagonist = human CHRM1 antagonism. P11229. CHO-K1 hM1, Fluo-8 calcium fluorescence, ACh EC80 antagonist. inhibition, % at 3 µM. 1.3% of 360,000 active;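 active means percent inhibition above its own plate's cutoff, namely the mean of that plate's compound wells plus 3 SD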;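 further: peak over basal fluorescence ratio during 140 s after agonist addition; 0% = ACh EC80 plus DMSO and 100% = DMSO alone without agonist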
Target sequence (P11229 whole entry, looked up): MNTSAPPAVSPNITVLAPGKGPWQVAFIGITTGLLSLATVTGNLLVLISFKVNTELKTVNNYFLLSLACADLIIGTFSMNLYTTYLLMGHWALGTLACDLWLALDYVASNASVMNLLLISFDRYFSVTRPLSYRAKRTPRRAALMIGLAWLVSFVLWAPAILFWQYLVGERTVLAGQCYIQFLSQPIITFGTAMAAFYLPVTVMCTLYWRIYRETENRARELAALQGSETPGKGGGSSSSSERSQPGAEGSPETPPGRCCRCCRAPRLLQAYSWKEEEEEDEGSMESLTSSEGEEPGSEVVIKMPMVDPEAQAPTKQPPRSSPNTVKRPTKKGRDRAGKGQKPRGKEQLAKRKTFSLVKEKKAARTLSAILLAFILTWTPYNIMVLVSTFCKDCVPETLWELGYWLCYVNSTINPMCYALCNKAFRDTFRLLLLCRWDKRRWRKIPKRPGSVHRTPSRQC
TAAR1 antagonist = human TAAR1 antagonism | Q96RJ0 | CHO RD-HGA16 TAAR1, Fluo-8 calcium fluorescence, antagonist | 1.5% of 360,000 active | inhibition, % at 3 µM;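 active means inhibition above a per-plate cutoff, the mean inhibition of test compounds on that plate plus 3 SD, cut at about 49% in these data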;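 further: 0% = DMSO plus EC80 beta-PEA response and 100% = DMSO alone without agonist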
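Test system: CHO RD-HGA16 cells bearing hTAAR1 | Reagent: β-PEA, EC80 | Compound dosing: 3 µM, single point | Schedule: Dye loading 75 min at 37 °C, then 30 min room temperature | Signal: Calcium fluorescence with Fluo-8 | Evaluation: Percent inhibition of PEA-evoked calcium signal, max/basal emission ratio | Control set: DMSO-only wells and EC80 β-PEA-stimulated wells | Repeats: Singlicate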
CHRM1 agonist = human M1 muscarinic receptor agonism; CHO-K1 hM1, Fluo-8 calcium fluorescence, agonist mode; 0% DMSO, 100% acetylcholine EC100; AID 588814; P11229; activation, % at 3 µM; 0.33% of 360,000 active;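 active means activation above the run's mean compound activation plus 3 SD, cut at about 16% in these data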;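 further: peak over basal fluorescence ratio within a 140 s kinetic read after compound addition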
TAAR1 agonist = agonists of human TAAR1 | CHO RD-HGA16 TAAR1, Fluo-8 calcium fluorescence; vehicle wells 0%, saturating PEA agonist 100% | activation, % at 3 µM | 0.99% of 360,000 active | AID 624467;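 active means activation above the mean activation of all test compounds in the run plus 3 SD, cut at about 38% in these data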
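Test system: RD-HGA16 (CHO) cells co-expressing Gα16 and hTAAR1; dosing: one-point dosing at 3 µM (nominal); timing: 17-24 h seeding, 75 min 37 °C dye, 30 min RT; signal: kinetic Fluo-8 calcium fluorescence; read-out basis: % activation relative to PEA EC100 response; controls: DMSO and PEA EC100; replicates: n 1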
CHRM1 PAM = human CHRM1 positive allosteric modulation. 0.088% of 360,000 active. CHO-K1 hM1, Fluo-8 calcium fluorescence, ACh EC20; 0% = ACh EC20, 100% = maximal ACh. activation, % at 3 µM. P11229. AID 588819; in the data active means activation above about 19%, passing the limit was not always enough
MOR ag counter = OPRM1 agonism in mouse HTR2A counterscreen; shares compounds with HTR2A ag; U2OS OPRM1 beta-arrestin PathHunter, luminescence; DMSO 0%, DAMGO 9.3 µM 100%; activation, % at 9.3 µM; 5.3% of 2,300 active; AID 624380;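 active means mean activation above the mean of DMSO-only wells plus 3 SD, cut at about 0.5% in these data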
HTR2A ag conf = confirmation of mouse HTR2A serotonin receptor agonists; shares compounds with HTR2A ag; CHO-K1 PathHunter beta-arrestin recruitment, luminescence; DMSO 0%, 30 µM serotonin 100%; activation, % at 7.6 µM; 19% of 2,300 active; AID 624381;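 active means mean activation across triplicates above the hit threshold derived in the original primary screen, cut at about 15% in these data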
Numbers without * were called inactive; x = no result shown.

SMILES | HTR2A ag | CHRM1 antagonist | TAAR1 antagonist | CHRM1 agonist | TAAR1 agonist | CHRM1 PAM | MOR ag counter | HTR2A ag conf
O=c1[nH]c2cc(C(F)(F)F)ccc2n1-c1cc(C(F)(F)F)ccc1O | 15* | -27 | -7 | 9 | 2 | 10 | 0.6* | 3
CCCCCCCC/C=C\CCCCCCCC(=O)NCCc1ccc(O)c(O)c1 | 34* | -27 | 3 | 1 | 14 | 7 | 0 | 170*
CCOc1ccc(CCNC(=O)c2ccc3c(=O)[nH]c4c(C(=O)NC(C)C)sc(=S)n4c3c2)cc1 | 19* | -10 | 2 | 2 | 3 | 12 | -1 | 0
O=C(CN1CCN(C(=O)C2COc3ccccc3O2)CC1)Nc1ccccc1 (stereo unspecified) | 1 | -4 | -25 | -2 | 1 | 2 | x | x
COCCNCc1nc2sc(C)c(-c3ccccc3)c2c(=O)[nH]1 | 3 | -25 | -6 | -3 | 1 | 5 | x | x
CCNC(=O)N(C)C[C@H]1N[C@@](CC)(C(=O)OC)[C@H]2C(=O)N(C)C(=O)[C@@H]12 | -2 | 1 | -25 | -1 | 2 | 0 | x | x
Cc1ccc(S(=O)(=O)NCC2CCC(C(=O)NCc3ccc4c(c3)OCO4)CC2)cc1 (stereo unspecified) | -5 | -4 | -8 | -7 | 8 | -3 | x | x
O=C(NC1=NCCS1)c1cccc(S(=O)(=O)N2CCOCC2)c1 | 14 | -9 | -5 | -3 | 5 | 7 | x | x
COc1ccc(C(C(=O)NC(C)(C)C)N(C(=O)CNC(=O)c2cccs2)c2ccc(NC(C)=O)cc2)cc1OC (stereo unspecified) | 10 | -2 | 8 | -6 | 6 | 6 | x | x
CCn1nc(C)c(CN2CCCC(CO)(Cc3ccccc3)C2)c1C (stereo unspecified) | 3 | -8 | -24 | -8 | 1 | 2 | x | x
Cc1ccc(S(=O)(=O)Nc2ccc3c(c2)CC(=O)N([C@H](C)CO)C[C@@H](C)[C@H](CN(C)Cc2ccc(-c4ccccc4)cc2)O3)cc1 | 19* | 8 | x | -5 | x | -6 | -1 | 18*
COc1ccc(N(C(=O)c2ccco2)C(C(=O)NC2CCCC2)c2ccc(N3CCOCC3)cc2)c(OC)c1 (stereo unspecified) | 6 | -6 | 8 | -2 | 1 | 8 | x | x
CSc1ccc(/C=C/C(=O)OCC(=O)N2CCN(S(=O)(=O)c3ccc(C)cc3C)CC2)cc1 | 24* | -1 | 17 | 0 | 2 | 1 | 0 | -2
C=C(C)CN1CCN(S(=O)(=O)c2ccc(C)c(N(C)S(=O)(=O)c3ccc(C)cc3)c2C)CC1 | 22* | 0 | 8 | -10 | 0 | -6 | 0 | -3
O=C(c1cnn(C(=O)CN2CCCC2=O)c1)c1ccccc1O | 2 | 24 | 46 | -3 | 22 | -8 | x | x
O=C(/C=C/c1ccccc1Cl)N(c1ccccn1)C1CCCCC1 | 16* | -8 | -18 | -4 | 4 | 5 | 0 | 40*
CSc1ccc(C(O)c2ncc(-c3ccccc3F)[nH]2)cc1 (stereo unspecified) | -2 | -1 | -13 | -2 | 4 | -3 | x | x
O=C(O)c1cccc(NC(=S)NC(NC(=O)c2cccc([N+](=O)[O-])c2)C(Cl)(Cl)Cl)c1 (stereo unspecified) | 1 | -21 | -35 | -6 | -2 | 17 | x | x
N#CCc1ccc(OC(=O)c2ccncc2)cc1 | 3 | -13 | -23 | -1 | 2 | 3 | x | x
Cc1cc2c(c(=O)o1)[C@@]1(C(=O)N(C)c3ccccc31)C1=C(CC(C)(C)CC1=O)O2 | x | x | -19 | x | 14 | x | x | x
N#Cc1sc2nc3c(c(-c4ccco4)c2c1N)CCCC3 | 19* | -20 | 13 | -5 | 10 | -3 | 0 | 2
O=C(Nc1cccc2nsnc12)c1ccc(-c2cccc(Cl)c2)o1 | 16* | -11 | 12 | -1 | 0 | 13 | 0 | 0
CCOc1nc(-c2ccc(Cl)cc2)nc2ccccc12 | 27* | 9 | 16 | -3 | 0 | 12 | 0 | 1
